According to ChEMBL document CHEMBL1140975, “Synthesis and antimalarial activity of carbamate and amide derivatives of 4-anilinoquinoline” (Eur J Med Chem, 2008):
Activity calls are given as the source filed them. The calls are words filed in the database; no cut-off is given here.

Columns and labels:
[1] = Cytotoxicity against human MRC5 cells after 7 days by MTT assay; assay type: cell-based
Method in brief: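 MRC-5 human embryonic lung cells were seeded at 5000 per well and washed after 24 h. Two-fold drug dilutions were added in RPMI + 5% FCS, with final DMSO below 0.5%. Plates were held at 37 °C in 5% CO₂ for 7 days. MTT absorbance at 540 nm was compared with untreated controls. CC₅₀ is the concentration causing 50% cytotoxicity.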

Plasmodium falciparum [2] = experiment: Antimalarial activity after 24 hrs against chloroquine-resistant Plasmodium falciparum FcB1R/Colombia by [3H]hypoxanthine uptake; assay type: functional, organism-based
Method in brief: (§1)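 Asynchronous P. falciparum cultures on human erythrocytes (1% parasitaemia, 1% final haematocrit) exposed to serial dilutions of drug for 24 h at 37 °C, then [3H]hypoxanthine added for another 24 h. Cells freeze-thawed, harvested onto glass-fibre filters and scintillation counted. Incorporation compared with drug-free control on the same plate. IC50 taken from concentration-response curve, mean ± SD of independent experiments. DMSO ≤0.1%.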

[3] = Selectivity index, ratio of IC50 for human MRC5 cells to IC50 for chloroquine-resistant Plasmodium falciparum FcB1R/Colombia; assay type: toxicity, cell-based; settings: read-out: Ratio CC50/IC50
Method in brief: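 SI is CC50 on MRC-5 over IC50 against FcB1R. MRC-5 cells were seeded at 5000 per well and treated after 24 h with two-fold dilutions in RPMI + 5% FCS (DMSO <0.5%). Incubation was 7 days at 37 °C, 5% CO2. Read-out was MTT, as % reduction of absorbance at 540 nm versus untreated cultures. CC50 is the concentration giving 50% cytotoxicity.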

Plasmodium falciparum [4] = experiment: Antimalarial activity against chloroquine-sensitive Plasmodium falciparum THAI/Thailand as [3H]hypoxanthine uptake after 24 hrs by semi-automated micro dilution; assay type: functional, organism-based; method in brief: as §1
Plasmodium falciparum [5] = experiment: Antimalarial activity after 24 hrs against chloroquine-resistant Plasmodium falciparum K1/Thailand by [3H]hypoxanthine uptake; assay type: functional, organism-based; method in brief: as §1
Plasmodium berghei [6] = experiment: Antimalarial activity as reduced parasitaemia in Plasmodium berghei ANKA 65 infected Swiss CD1 mice (Mus musculus) at 40 mg/kg/day peroral dose then intraperitoneal for 4 days; assay type: functional; set-up: scale not given: the % may be the effect or the level left; settings: route oral
Method in brief: (§2)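 Female Swiss CD-1 mice (4 weeks old, 20–25 g), three per group, infected intraperitoneally with about 10⁷ P. berghei ANKA 65-parasitized erythrocytes from an infected donor. The first dose was given orally in 100% DMSO at infection, then intraperitoneally on the following 4 days. Infected DMSO-dosed mice served as controls. Read-outs were parasitaemia reduction at day 4 and excess MST, the % prolongation of mean survival time versus controls.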

Mus musculus = species on record: Mus musculus; experiment: Toxicity in Plasmodium berghei ANKA 65 infected Swiss CD1 mice (Mus musculus); assay type: organism-based; settings: in vivo
Plasmodium berghei [7] = experiment: Antimalarial activity as increased MST in Plasmodium berghei ANKA 65 infected Swiss CD1 mice (Mus musculus) at 40 mg/kg peroral dose day 1 followed by intraperitoneal dose for 4 days; assay type: functional
Method in brief: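 Female Swiss CD-1 mice, four weeks old, 20-25 g, three per group. Infected ip with about 10^7 P. berghei ANKA 65 parasitized erythrocytes from a donor mouse. Dosed orally at 40 mg/kg in 100% DMSO at infection, then ip for the following 4 days. Controls were infected DMSO-dosed mice. Excess MST is the percent prolongation of mean survival time over controls.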

Plasmodium berghei [8] = experiment: Antimalarial activity as increased mean survival time in Plasmodium berghei ANKA 65 infected Swiss CD1 mice (Mus musculus) at 10 mg/kg peroral dose day 1 with intraperitoneal dose over 4 days; assay type: functional, organism-based; set-up: dose 10 mg/kg; method in brief: as §2
Plasmodium berghei [9] = experiment: Antimalarial activity as reduced parasitaemia in Plasmodium berghei ANKA 65 infected Swiss CD1 mice (Mus musculus) at 10 mg/kg/day peroral dose then intraperitoneal dose for 4 days; assay type: functional; set-up: scale not given: the % may be the effect or the level left; settings: route oral; method in brief: as §2

| Compound | CC50 at 168 h [1] [nM] | IC50 (Plasmodium falciparum [2]) [nM] | selectivity ratio [3] | also measured |
| --- | --- | --- | --- | --- |
| CN(C)CCN(C)C(=O)c1cc(NC(=O)CN2CCCCC2)cc(Nc2ccnc3cc(Cl)ccc23)c1 | 16000 | 18.8 | 851 | – |
| O=C(CN1CCCCC1)Nc1cc(Nc2ccnc3cc(Cl)ccc23)cc(C(=O)N2CCN(Cc3ccccc3)CC2)c1 | 15000 | 50.6 | 296 | – |
| O=C(CN1CCCCC1)Nc1cc(COC(=O)NCCN2CCOCC2)cc(Nc2ccnc3cc(Cl)ccc23)c1 | > 12500 | 48.3 | > 259 | IC50 (Plasmodium falciparum [4]): 38.6 nM; IC50 (Plasmodium falciparum [5]): 19.4 nM |
| CCN(CC)CCCCC(=O)OCc1cc(NC(=O)CN2CCCCC2)cc(Nc2ccnc3cc(Cl)ccc23)c1 | – | – | 89 | – |
| O=C(CN1CCCCC1)Nc1cc(Nc2ccnc3cc(Cl)ccc23)cc(C(=O)N2CCOCC2)c1 | > 32000 | 108 | > 298 | – |
| CN(C)CCNC(=O)c1cc(NC(=O)CN2CCCCC2)cc(Nc2ccnc3cc(Cl)ccc23)c1 | 15000 | 31.4 | 478 | – |
| O=C(CN1CCCCC1)Nc1cc(COC(=O)NCc2ccccc2)cc(Nc2ccnc3cc(Cl)ccc23)c1 | > 12500 | 36 | > 347 | – |
| O=C(CN1CCCCC1)Nc1cc(CNCCN2CCCC2)cc(Nc2ccnc3cc(Cl)ccc23)c1 | – | – | 182 | – |
| O=C(CN1CCCCC1)Nc1cc(Nc2ccnc3cc(Cl)ccc23)cc(C(=O)N2CCCCC2)c1 | > 32000 | 286 | > 112 | – |
| CN(C)CCCNC(=O)c1cc(NC(=O)CN2CCCCC2)cc(Nc2ccnc3cc(Cl)ccc23)c1 | > 32000 | 181 | > 177 | – |
| O=C(CN1CCCCC1)Nc1cc(COC(=O)CCCCN2CCOCC2)cc(Nc2ccnc3cc(Cl)ccc23)c1 | – | – | 887 | Activity (Plasmodium berghei [6]): 99.8%; Activity (Mus musculus): Non-toxic; Activity (Plasmodium berghei [7]; route oral): 73% |
| O=C(CN1CCCCC1)Nc1cc(COC(=O)CCCCN2CCCCC2)cc(Nc2ccnc3cc(Cl)ccc23)c1 | – | – | 806 | – |
| O=C(CN1CCCCC1)Nc1cc(Nc2ccnc3cc(Cl)ccc23)cc(C(=O)NCCN2CCCC2)c1 | 17000 | 16.6 | 1024 | – |
| O=C(CN1CCCCC1)Nc1cc(Nc2ccnc3cc(Cl)ccc23)cc(C(=O)NCCN2CCOCC2)c1 | > 32000 | 58.6 | > 546 | – |
| CN1CCN(CCCNC(=O)OCc2cc(NC(=O)CN3CCCCC3)cc(Nc3ccnc4cc(Cl)ccc34)c2)CC1 | 6300 | – | – | – |
| O=C(CN1CCCCC1)Nc1cc(Nc2ccnc3cc(Cl)ccc23)cc(C(=O)N2CCN(c3ccccc3)CC2)c1 | 16000 | 151 | 106 | – |

| Compound | CC50 at 168 h [1] [nM] | IC50 (Plasmodium falciparum [2]) [nM] | selectivity ratio [3] | also measured |
| --- | --- | --- | --- | --- |
| CN(C)CCCNCc1cc(NC(=O)CN2CCCCC2)cc(Nc2ccnc3cc(Cl)ccc23)c1 | – | – | 174 | – |
| CCN(CC)Cc1cc(Nc2ccnc3cc(Cl)ccc23)ccc1O.Cl | 12000 | 4.8 | 2500 | IC50 (Plasmodium falciparum [4]): 4.6 nM; Activity (Plasmodium berghei [8]): Active; Activity (Mus musculus): Non-toxic; Activity (Plasmodium berghei [9]): 100%; IC50 (Plasmodium falciparum [5]): 9.4 nM |
| O=C(CN1CCCCC1)Nc1cc(COC(=O)CCCCCN2CCCCC2)cc(Nc2ccnc3cc(Cl)ccc23)c1 | – | – | 456 | – |
| CCN(CC)CCCNC(=O)OCc1cc(NC(=O)CN2CCCCC2)cc(Nc2ccnc3cc(Cl)ccc23)c1 | 6300 | 14.5 | 434 | – |
| O=C(CN1CCCCC1)Nc1cc(CO)cc(Nc2ccnc3cc(Cl)ccc23)c1 | 12500 | – | 281 | Activity (Plasmodium berghei [6]): 100%; Activity (Mus musculus): Non-toxic; Activity (Plasmodium berghei [7]; route oral): 110% |
| O=C(CN1CCCCC1)Nc1cc(COC(=O)CN2CCCCC2)cc(Nc2ccnc3cc(Cl)ccc23)c1 | – | – | 231 | – |
| O=C(CN1CCCCC1)Nc1cc(COC(=O)CCN2CCCCC2)cc(Nc2ccnc3cc(Cl)ccc23)c1 | – | – | 158 | – |
| O=C(CN1CCCCC1)Nc1cc(CNCCN2CCCCC2)cc(Nc2ccnc3cc(Cl)ccc23)c1 | – | 6.6 | 648 | – |
| CN(C)CCNCc1cc(NC(=O)CN2CCCCC2)cc(Nc2ccnc3cc(Cl)ccc23)c1 | – | – | 1150 | – |
| O=C(CN1CCCCC1)Nc1cc(CNCCN2CCOCC2)cc(Nc2ccnc3cc(Cl)ccc23)c1 | – | 7.9 | 406 | Activity (Plasmodium berghei [6]): 100%; Activity (Mus musculus): Non-toxic; Activity (Plasmodium berghei [7]): Active |
| O=C(CN1CCCCC1)Nc1cc(COC(=O)NCCN2CCCCC2)cc(Nc2ccnc3cc(Cl)ccc23)c1 | 12500 | 11.2 | 1120 | IC50 (Plasmodium falciparum [4]): 19.4 nM; Activity (Plasmodium berghei [6]): 100%; Activity (Mus musculus): Non-toxic; IC50 (Plasmodium falciparum [5]): 9.7 nM; Activity (Plasmodium berghei [7]; route oral): 50% |
| CCN(CC)CCCC(C)Nc1ccnc2cc(Cl)ccc12 (stereo unspecified) [CHLOROQUINE] | 50000 | – | – | Activity (Plasmodium berghei [8]): Active; Activity (Mus musculus): Non-toxic; Activity (Plasmodium berghei [9]): 100% |
| CN(C)CCNC(=O)OCc1cc(NC(=O)CN2CCCCC2)cc(Nc2ccnc3cc(Cl)ccc23)c1 | 3100 | 10.2 | 304 | – |
| O=C(CN1CCCCC1)Nc1cc(Nc2ccnc3cc(Cl)ccc23)cc(C(=O)O)c1 | > 32000 | > 1000 | – | – |
| CN1CCN(C(=O)c2cc(NC(=O)CN3CCCCC3)cc(Nc3ccnc4cc(Cl)ccc34)c2)CC1 | 16000 | 19.2 | 833 | IC50 (Plasmodium falciparum [4]): 38.4 nM; Activity (Plasmodium berghei [6]): 99.96%; Activity (Mus musculus): Non-toxic; IC50 (Plasmodium falciparum [5]): 51.2 nM; Activity (Plasmodium berghei [7]; route oral): 150% |
